UHRF1 binding: blocks human UHRF1 binding to methylated DNA | Q96T88 | UHRF1 binding to methylated oligo, TR-FRET | inhibition, % at 4.4 µM | hit rate 0.75% among 370,000 | AID 687016; in the data active = inhibition above about 21%;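 also: UHRF1 SRA domain binding a hemimethylated CpG hairpin DNA probe; 0% = median of test compound wells and 100% = reference inhibitor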
TCR CD3 inh: inhibitors of human TCR-CD3 interaction. TAMRA-labeled TCR probe fluorescence, biochemical. inhibition, % at 9.4 µM. hit rate 0.37% among 360,000. AID 651800;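 also: recombinant mutant TCR 2C K166C tagged with TAMRA read by polarization; 0% = receptor in buffer alone and 100% = receptor with positive control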
ASAP1 inh: ASAP1 ArfGAP inhibition; Q9ULH1; ASAP1-stimulated ARF1 GTP hydrolysis, GDP FP detection; inhibition, % at 16.5 µM; hit rate 0.19% among 360,000; AID 624377; in the data active = inhibition above about 25%;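 also: 0% = vehicle with enzyme and substrate and 100% = no enzyme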
Target sequence (Q9ULH1 325-724 limits assumed): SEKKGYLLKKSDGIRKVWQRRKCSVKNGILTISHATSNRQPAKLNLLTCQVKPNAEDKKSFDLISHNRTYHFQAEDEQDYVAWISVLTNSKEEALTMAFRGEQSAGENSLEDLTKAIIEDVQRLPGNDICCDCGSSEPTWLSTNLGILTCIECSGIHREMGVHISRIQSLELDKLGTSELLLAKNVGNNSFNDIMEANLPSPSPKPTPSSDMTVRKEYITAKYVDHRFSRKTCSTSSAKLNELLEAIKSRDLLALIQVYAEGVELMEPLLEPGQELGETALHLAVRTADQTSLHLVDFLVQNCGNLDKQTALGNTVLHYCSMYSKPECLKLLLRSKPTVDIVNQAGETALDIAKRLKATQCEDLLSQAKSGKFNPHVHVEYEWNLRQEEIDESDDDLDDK
ARFGAP1 inhibitor: inhibitors of rat ARFGAP1. Arfgap1-stimulated ARF1 GTP hydrolysis, GDP FP detection. inhibition, % at 16.5 µM. AID 651572. hit rate 0.26% among 360,000;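 active = inhibition above a per-plate limit, mean inhibition of low control wells plus 3 SD, cut at about 25% in these data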;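 also: 0% = DMSO wells with enzyme and 100% = wells lacking Arfgap1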
Target sequence (Q62848 1-136 limits assumed): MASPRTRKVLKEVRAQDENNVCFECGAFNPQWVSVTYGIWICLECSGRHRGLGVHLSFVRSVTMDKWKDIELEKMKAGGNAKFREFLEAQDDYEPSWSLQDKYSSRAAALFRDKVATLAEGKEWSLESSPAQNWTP
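Assay system: purified rat His6-Arfgap1 residues 1-136 (GAP domain); Reagent: human Δ17 ARF1 bound to GTP; Dosing: 16.5 µM single point, 1.26% DMSO; Times: GTP hydrolysis reaction 2 h at 25 °C; Signal: FP, GDP Alexa 633 tracer displaced from anti-GDP antibody, 620/688 nm; Measure: % inhibition from polarization.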
MBD2 DNA inh: inhibitors of human MBD2 binding to methylated oligonucleotide. TR-FRET. inhibition, % at 4.4 µM. hit rate 0.31% among 370,000. Q9UBB5. AID 686964; in the data active = inhibition above about 13%
LEDGF integ inh: blocks HIV-1 LEDGF/p75-dependent DNA integration; AID 743269; hit rate 0.64% among 370,000; TR-FRET IN-LEDGF/p75 DNA integration, Eu/Cy5; inhibition, % at 3.7 µM;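 active = inhibition above the screen-wide mean plus 3 SD, cut at about 13% in these data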;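 also: signal is the Cy5 over europium emission ratio at 671 and 618 nm; 0% = plate median of compound wells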
BSA TAMRA ctr: interferes with TAMRA-BSA probe, flagging TCR-CD3 hits; hit rate 10% among 1,200; inhibition, % at 9.4 µM; AID 652035; TAMRA-labeled BSA probe fluorescence counterscreen; shares compounds with TCR CD3 inh; in the data active = inhibition above about 23%;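 also: 0% = buffer low control and 100% = reference high control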
TCR-CD3 conf: confirmation of human TCR-CD3 interaction inhibitors | shares compounds with TCR CD3 inh | TAMRA-labeled TCR probe fluorescence binding assay | inhibition, % at 9.4 µM | hit rate 48% among 1,200
Starred values were filed as active, the others as inactive; . = no result shown. An excerpt weighted towards active compounds, which were near 2% of everything screened. Rule as the data show it, unless noted: active = inhibition above about 19%; inactive = the rest.

SMILES	UHRF1 binding	TCR CD3 inh	ASAP1 inh	ARFGAP1 inhibitor	MBD2 DNA inh	LEDGF integ inh	BSA TAMRA ctr	TCR-CD3 conf
Cc1ccc(C(=O)NC(=S)Nc2ccc(N3CCOCC3)cc2)cc1C	2.2	-6.3	11.6	-7.0	0.1	1.2	.	.
O=C(Cn1nc2ccccc2n1)N/N=C/c1cc([N+](=O)[O-])ccc1O	-4.2	26.0*	3.1	0.0	-1.7	-1.8	5.2	26.4*
O=C(NC1CCCCC1)NC1C2CC3CC(C2)CC1C3 (stereo not given)	-0.5	8.2	3.0	1.9	-1.7	1.1	.	.
CCC1CCc2sc(C(=O)N(C)CC(=O)Nc3ccc(OC)cc3)cc2C1 (stereo not given)	0.0	-7.1	-5.1	-1.5	-5.4	7.0	.	.
CN(CC(=O)NCCc1ccc(S(N)(=O)=O)cc1)CC(=O)Nc1cccc(F)c1	1.8	-5.8	-10.4	6.2	-5.1	4.2	.	.
O=C(NCc1ccccc1F)C1CC(=O)N(Cc2ccco2)C1 (stereo not given)	-0.4	42.2*	2.9	2.1	-2.0	0.3	2.9	2.0
Cc1cccc(C)c1NC(=O)CN1C(=O)NC(C)(CCc2ccccc2)C1=O (stereo not given)	1.1	59.2*	11.8	4.4	2.4	3.9	3.6	6.4
CN(C)c1ccc(C=Cc2nccc3ccccc23)cc1	-22.1	157.2*	-0.2	3.9	-10.7	1.9	144.8*	87.9*
O=C(Nc1ccc(Oc2ccccc2)cc1)C1CCCN1S(=O)(=O)c1cccc2cccnc12 (stereo not given)	-3.6	.	.	.	-6.0	-0.2	.	.
O=C(Cc1ccccc1)NNC(=S)NC(=O)c1cccnc1	-2.9	26.8*	-1.8	0.2	-1.0	-3.1	-5.9	21.0*
Cc1cc(C(=O)N/N=C/c2c(CO)cnc(C)c2O)c2ccccc2n1	-5.1	23.5*	-5.1	10.1	-8.4	-7.3	-12.6	10.0
COc1ccc(C(C(=O)NC2CCCC2)N(Cc2cccnc2)C(=O)c2snc(C(N)=O)c2N)cc1OC (stereo not given)	0.9	-1.6	4.4	5.3	1.2	1.6	.	.
CS(=O)(=O)N1CCC[C@]2(CC[C@@H](CCC#N)O2)C1	0.4	.	.	.	-4.6	-4.7	.	.
CCn1c(=O)c(C(=O)NNS(=O)(=O)c2ccc(C)cc2)c(O)c2ccccc21	-5.2	6.2	-3.4	-1.8	-6.7	1.2	.	.
CSc1nnc(NC(=O)c2ccc3c(c2)OCO3)s1	-0.3	13.7	-12.0	1.3	1.5	-0.1	.	.
O=C(NNC(=O)C1CCN(S(=O)(=O)c2c(Cl)cccc2Cl)CC1)c1ccccc1O	0.4	31.0*	-0.8	1.2	3.6	-11.5	-11.1	27.4*
COc1ccccc1NS(=O)(=O)c1cccc(C(=O)N(C)Cc2cccs2)c1	0.9	2.6	-3.8	-10.2	-0.2	2.3	.	.
O=C(NNC(=O)c1ccccc1O)c1ccc(-c2ccc([N+](=O)[O-])cc2)o1	-4.1	42.0*	-0.4	0.6	-1.7	-6.5	7.2	37.8*
Clc1ccc(-c2nnc3sc(-c4ccc(Br)o4)nn23)cc1	-1.4	-2.1	2.6	9.6	4.6	3.4	.	.
COC(=O)CNC(=O)CNC(=O)c1nn(-c2ccc(OC)c(OC)c2)c(=O)c2ccccc12	-0.8	1.8	2.2	4.0	-0.9	-0.6	.	.
O=C(COc1ncnc2ccccc12)c1ccc(Cl)cc1	-0.8	6.4	-7.7	0.8	5.2	-4.0	.	.
O=C(NNC(=S)NC(=O)c1cccnc1)c1ccccc1	0.8	15.4	10.2	6.7	3.5	-3.5	.	.
CCCCN(C(=O)c1cccc(-n2cccc2)c1)c1c(N)n(CCC)c(=O)[nH]c1=O	18.1	8.5	-3.1	0.9	12.0	1.9	.	.
O=C(Nc1ccc(Cl)c(Cl)c1)Oc1ccc(NC(=O)c2ccco2)cc1	-3.9	39.8*	-9.3	4.3	-6.7	-2.7	4.4	15.4
O=c1[nH]nc(CNc2ccc(O)cc2)c2ccccc12	-6.3	89.0*	5.7	10.8	-9.5	4.6	11.7	11.9
SMILES	UHRF1 binding	TCR CD3 inh	ASAP1 inh	ARFGAP1 inhibitor	MBD2 DNA inh	LEDGF integ inh	BSA TAMRA ctr	TCR-CD3 conf
COc1ccc(CC(=O)NNC(=S)NC(=O)c2cccnc2)cc1	3.3	26.1*	-8.0	7.9	3.3	2.1	-3.4	17.4
O=C(Nc1nc(-c2ccco2)c(-c2ccco2)s1)c1cnccn1	40.5*	38.4*	0.9	-3.0	12.8	47.5*	-0.3	14.6
O=C(NN=C1CCCC1)c1ccccc1O	-1.9	22.5*	-8.2	18.8	-2.9	-0.9	-14.8	15.3
O=C(N/N=C/C1CC=CCC1)c1ccc(Cl)cc1O (stereo not given)	0.0	20.4*	12.3	7.3	-1.2	-1.6	-9.0	11.8
CCCCCCn1c(=O)n2n(c1=O)[C@@H]1CN(S(=O)(=O)c3ccc(C)cc3)C[C@]1(O)[C@@H](OC(=O)NC1CCCC1)C2	9.8	-10.0	-2.3	2.6	7.7	1.7	.	.
NS(=O)(=O)c1cccc(NC(=O)COC(=O)c2cc(-c3ccc(Cl)cc3)nc3ccccc23)c1	-6.0	81.2*	19.8	9.3	-3.2	0.7	19.5	35.4*
Nn1c(SCc2c(Cl)cccc2Cl)nnc1-c1n[nH]c2c1CCC2	-0.5	.	.	.	-7.4	2.0	.	.
Cc1ccc(S(=O)(=O)CCC(=O)Oc2ccc3c(C)cc(=O)oc3c2)cc1	1.3	23.1*	15.3	3.1	4.8	-4.0	-8.3	0.0
O=C1CC(c2ccco2)CC(O)=C1C=Nc1ccc(Br)cc1 (stereo not given)	-1.1	-5.1	3.8	9.9	-4.8	7.3	.	.
C/C(=N\NC(=O)c1nnn(-c2nonc2N)c1CN(C)c1ccccc1)c1ccccc1O	-2.2	40.9*	-4.1	18.0	-0.5	-3.4	-1.8	29.4*
O=C(C1CCN(S(=O)(=O)c2ccc3[nH]c(=O)oc3c2)CC1)N1CCCC1	8.0	.	.	.	2.2	4.3	.	.
CCOC(=O)/C(C#N)=C1\C(=O)N(Cc2ccccc2)c2ccccc21	1.1	6.5	-16.2	-4.3	0.0	-1.5	.	.
CCc1nonc1NC(=O)c1oc2cc(C)c(C)cc2c1C	0.6	-2.7	-2.8	3.8	-0.4	-1.9	.	.
Cc1c(N=C2C=C(Br)C(=O)C(Br)=C2)c(=O)n(-c2ccccc2)n1C	55.7*	45.9*	10.6	-10.2	18.5*	56.7*	-2.8	3.5
COC(=O)c1sccc1NC(=O)COc1ccc(Cl)cc1Cl	0.6	-5.5	-6.2	-2.2	-2.9	1.5	.	.
N#Cc1c(-c2ccccc2)c(-c2ccccc2)nn(CC(=O)NNC(=O)Nc2ccc(Cl)c(Cl)c2)c1=O	-5.6	29.9*	6.4	4.9	-3.6	-6.0	20.0	45.0*
O=C(Nc1ccccc1)c1ccc(-c2ccc([N+](=O)[O-])cc2)o1	-3.3	7.3	8.1	-2.0	-1.5	-0.6	.	.
O=C1C2CCCN2C(=S)N1c1ccc(Cl)cc1 (stereo not given)	0.0	26.9*	12.6	-2.3	0.7	-2.0	6.5	21.1*

Assay outcomes from PubChem BioAssay.
